The results in this text go back to ChEMBL document CHEMBL1240463, “Synthesis and biological evaluation of (+)-labdadienedial, derivatives and precursors from (+)-sclareolide” (Eur J Med Chem, 2010).

Assay [1] concerns Vero. The experiment in a line: Selectivity index, ratio of IC50 for green monkey Vero cells over IC50 for human HeLa cells. The class given is functional. The method in brief: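 Selectivity index is the Vero IC50 divided by the HeLa IC50. Both IC50s come from the 48 h MTT assay, each from linear-regression dose-effect curves.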
A further assay has as its system Aspergillus terreus. The assay is described as follows: Antifungal activity against Aspergillus terreus CDC 317 at 100 ug/mL after 48 hrs by CLSI M38-A assay.
A further assay relates to HeLa. The assay is described as follows: Cytotoxicity against human HeLa cells after 48 hrs by MTT assay. The format is functional, cell-based. The procedure, abridged: (§1)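 MTT colorimetric assay. HeLa (ATCC CCL-2) and Vero (ATCC CCL-81) cells were grown in MEM with 10% FBS at 37 °C, 5% CO2, then seeded at 1.5×10^4 (HeLa) or 1.25×10^4 (Vero) cells/well. Compound dilutions were added after 24 h and incubated 48 h more. Cell controls had 0.05% DMSO; vincristine was the reference. IC50 came from linear-regression dose-effect curves, mean ± S.E.M. of at least four dilutions in quadruplicate.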
(In general: Tetrazolium assays rely on reduction of a dye to a coloured formazan, in cell work by metabolically active cells.)

For another assay, the system named is Aspergillus flavus. The assay is described as follows: Antifungal activity against Aspergillus flavus ATCC 204304 at 100 ug/mL after 48 hrs by CLSI M38-A assay.
Assay [2] has as its system Candida tropicalis. The assay is described as follows: Antifungal activity against Candida tropicalis CECT 11901 at 100 ug/mL after 24 hrs by AFSTEUCAST assay. The format is functional, organism-based.
The test system of assay [3] is Candida albicans. The assay is described as follows: Antifungal activity against Candida albicans ATCC 10231 at 100 ug/mL after 24 hrs by AFSTEUCAST assay. The class given is functional, organism-based.
The subject of another assay is Fusarium oxysporum. The assay is described as follows: Antifungal activity against Fusarium oxysporum ATCC 48112 after 48 hrs by CLSI M38-A assay. Particulars: ATCC 48112, 48 h.
In assay [4] the test system is Candida parapsilosis. The assay is described as follows: Antifungal activity against Candida parapsilosis ATCC 22019 at 100 ug/mL after 24 hrs by AFSTEUCAST assay. The class given is functional, organism-based.
The subject of the next assay is Aspergillus fumigatus. The experiment in a line: Antifungal activity against Aspergillus fumigatus ATCC 204305 after 48 hrs by CLSI M38-A assay. Conditions: ATCC 204305, 48 h.
In assay [5] the test system is Pichia kudriavzevii. The experiment in a line: Antifungal activity against Candida krusei ATCC 6258 at 100 ug/mL after 24 hrs by AFSTEUCAST assay. The class given is functional, organism-based.
Assay [6] deals with Vero. The experiment in a line: Cytotoxicity against african green monkey Vero cells after 48 hrs by MTT assay. Particulars: Chlorocebus sabaeus. The format is cell-based. The method in brief: as §1
The subject of another assay is Trichophyton rubrum. The assay is described as follows: Antifungal activity against Trichophyton rubrum ATCC 28188 after 6 days by CLSI M38-A assay. Particulars: ATCC 28188, 6 days.
For assay [7], the system named is Trichophyton mentagrophytes. The experiment in a line: Antifungal activity against Trichophyton mentagrophytes ATCC 24198 after 6 days by CLSI M38-A assay. Particulars: ATCC 24198, 6 days.
The test system of a further assay is B16. The assay is described as follows: Cytotoxicity against mouse B16 cells. The class given is functional, cell-based.
In the next assay the test system is P388. The experiment in a line: Cytotoxicity against mouse P388 cells. The format is functional, cell-based.
Another assay deals with SNU1. The assay is described as follows: Cytotoxicity against human SNU1 cells. The format is functional, cell-based.
A further assay deals with Human alphaherpesvirus 1. The assay is described as follows: Antiviral activity against HSV1 infected in Vero cells assessed reduction factor at 12.5 ug/ml after 36 hrs by end-point titration technique relative to control. The format is functional. The method in brief: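 HSV-1 (CDC) end-point titration on Vero cells. Two-fold compound dilutions were mixed with one infection dose of virus (TCID50/0.1 mL) for 0.5 h at 37 °C. The mixture was added to confluent monolayers and incubated 36 h at 37 °C, 5% CO2. Reduction factor is the virus titer without compound divided by the titer with compound.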

Assay [8] concerns Candida tropicalis. The assay is described as follows: Antifungal activity against Candida tropicalis CECT 11901 at 12.5 ug/mL after 24 hrs by AFSTEUCAST assay. The class given is functional, organism-based.
Assay [9] has as its system Candida parapsilosis. The assay is described as follows: Antifungal activity against Candida parapsilosis ATCC 22019 at 6.25 ug/mL after 24 hrs by AFSTEUCAST assay. The format is functional, organism-based.
The subject of assay [10] is Candida albicans. The experiment in a line: Antifungal activity against Candida albicans ATCC 10231 at 12.5 ug/mL after 24 hrs by AFSTEUCAST assay. The format is functional, organism-based.
A further assay deals with KB. The experiment in a line: Cytotoxicity against human KB cells. The format is functional. Conditions: read-out: ED50 (the source's name).
The test system of assay [11] is Pichia kudriavzevii. The assay is described as follows: Antifungal activity against Candida krusei ATCC 6258 at 6.25 ug/mL after 24 hrs by AFSTEUCAST assay. The format is functional, organism-based.

Values after ≈ are worked out from the molar mass of the structure shown. Active and inactive are the calls of the source.

As usually defined, the IC50 is the concentration that gives 50% inhibition. Broadly, the MIC is the smallest concentration in the dilution series that meets the test's criterion for growth inhibition. As to `CON(C)C(=O)C[C@H]1[C@@]2(C)CCCC(C)(C)[C@@H]2CC[C@]1(C)O` [WEINREB'S AMIDE], in the assay with Vero [1], the “Selectivity Index” value turned out to be 1.23. The result with Aspergillus terreus, in the assay with Aspergillus flavus, in the assay on Candida tropicalis [2], in the assay on Candida albicans [3], in the assay on Candida parapsilosis [4] and in the assay on Pichia kudriavzevii [5] was inactive. The IC50 in the assay with HeLa was 66.8 µg/mL (≈ 214 µM); in the assay with Vero [6] it was 82 µg/mL (≈ 263 µM). The MIC was above 100 µg/mL against Fusarium oxysporum, 50 µg/mL (≈ 161 µM) with Aspergillus fumigatus, 50 µg/mL (≈ 161 µM) against Trichophyton rubrum and 39.7 µg/mL (≈ 127 µM) in assay [7].

Take `CCC(C)n1ncn(-c2ccc(N3CCN(c4ccc(OCC5COC(Cn6cncn6)(c6ccc(Cl)cc6Cl)O5)cc4)CC3)cc2)c1=O` (stereo not given) [ITRACONAZOLE]: in the assay with Aspergillus fumigatus, the MIC was 0.17 µg/mL (≈ 0.241 µM).

As for `C=C1CCC2C(C)(C)CCC[C@]2(C)[C@H]1CC=O` (stereo not given in full), the “Selectivity Index” value with Vero [1] was determined as 4.11. Besides, the IC50 is 30.8 µg/mL (≈ 131 µM) with B16; 2.6 µg/mL (≈ 11.1 µM) with HeLa; 0.16 µg/mL (≈ 0.683 µM) in the assay on P388; 3.9 µg/mL (≈ 16.6 µM) in the assay on SNU1; 10.7 µg/mL (≈ 45.7 µM) with Vero [6]. Further, the outcome in the assay on Candida tropicalis [2], with Candida albicans [3], in the assay on Candida parapsilosis [4] and in the assay on Pichia kudriavzevii [5] was inactive. Moreover, the MIC with Fusarium oxysporum was above 100 µg/mL; in the assay with Aspergillus fumigatus it was above 100 µg/mL; with Trichophyton rubrum, 31.5 µg/mL (≈ 134 µM); in assay [7] it was 31.5 µg/mL (≈ 134 µM).

Take `C=C1CC[C@H]2C(C)(C)CCC[C@]2(C)[C@H]1C/C=C(\CO)CCO`: the “Selectivity Index” value in the assay on Vero [1] stood at 0.42. Also, the IC50 in the assay on HeLa is 91 µg/mL (≈ 297 µM); with Vero [6] it was 38 µg/mL (≈ 124 µM). For the same molecule, the outcome with Candida tropicalis [2], with Candida albicans [3], in the assay on Candida parapsilosis [4] and in the assay with Pichia kudriavzevii [5] was inactive. In addition, the minimal inhibitory concentration (MIC) (against Fusarium oxysporum; in the assay on Aspergillus fumigatus; in the assay on Trichophyton rubrum; in assay [7]) was above 100 µg/mL throughout.

For `C=C1CC[C@H]2C(C)(C)CCC[C@]2(C)[C@H]1C/C=C(\C=O)CC=O` (mixture of isomers) [LABDADIENEDIAL], the “Selectivity Index” value in the assay on Vero [1] turned out to be 0.67. For the same molecule, the Activity with Human alphaherpesvirus 1 was 100. Further, the outcome in the assay with Aspergillus terreus and with Aspergillus flavus was inactive. The IC50 was 41.2 µg/mL in the assay with B16; 19.5 µg/mL in the assay with HeLa; 4.1 µg/mL with P388; 12 µg/mL in the assay with SNU1; 13.1 µg/mL with Vero [6]. Also, the result with Candida tropicalis [8], in the assay on Candida parapsilosis [9], in the assay on Candida tropicalis [2], in the assay on Candida albicans [3], with Candida albicans [10] and with Candida parapsilosis [4] was Active. Further, the outcome in the assay on Pichia kudriavzevii [5] and in the assay on Pichia kudriavzevii [11] was Active. Besides, the MIC worked out at 19.8 µg/mL against Fusarium oxysporum, 79.4 µg/mL with Aspergillus fumigatus, 0.62 µg/mL in the assay on Trichophyton rubrum and 1.24 µg/mL in assay [7]. Besides, the EC50 with KB was found to be 40 µg/mL.

As for `CN(C/C=C/C#CC(C)(C)C)Cc1cccc2ccccc12` [TERBINAFINE], the results for the minimal inhibitory concentration (MIC) (against Trichophyton rubrum; in [7]) were below 0.078 µg/mL and 0.0312 µg/mL (≈ 0.107 µM), respectively.

As to `C=C1CC[C@H]2C(C)(C)CCC[C@]2(C)[C@H]1CC(=O)N(C)OC`, the “Selectivity Index” value in the assay with Vero [1] was 2.69. In addition, the IC50 with HeLa is 11.7 µg/mL (≈ 39.9 µM); with Vero [6], 31.5 µg/mL (≈ 107 µM). Moreover, the result in the assay with Candida tropicalis [2], with Candida albicans [3], in the assay on Candida parapsilosis [4] and with Pichia kudriavzevii [5] was inactive. Moreover, the MIC against Fusarium oxysporum was above 100 µg/mL; in the assay on Aspergillus fumigatus, above 100 µg/mL; against Trichophyton rubrum, 50 µg/mL (≈ 170 µM); in assay [7], 19.8 µg/mL (≈ 67.5 µM).

With `C=C1CC[C@H]2C(C)(C)CCC[C@]2(C)[C@H]1C/C=C(/CC(=O)OC)C(=O)OC`, the “Selectivity Index” value in the assay on Vero [1] was 2.32. Moreover, the IC50 with HeLa was determined as 14.5 µg/mL (≈ 40 µM); in the assay on Vero [6] it was 33.7 µg/mL (≈ 93 µM). The outcome in the assay on Candida tropicalis [2], in the assay on Candida albicans [3], in the assay with Candida parapsilosis [4] and with Pichia kudriavzevii [5] was inactive. Further, the MIC (in the assay with Fusarium oxysporum; in the assay with Aspergillus fumigatus; against Trichophyton rubrum; in [7]) was above 100 µg/mL throughout.

Take `CC[C@]1(O)C[C@H]2CN(CCc3c([nH]c4ccccc34)[C@@](C(=O)OC)(c3cc4c(cc3OC)N(C=O)[C@H]3[C@@](O)(C(=O)OC)[C@H](OC(C)=O)[C@]5(CC)C=CCN6CC[C@]43[C@@H]65)C2)C1` [VINCRISTINE]: in the assay with Vero [1], the Selectivity Index worked out at 22. In addition, the IC50 with HeLa worked out at 0.05 µg/mL (≈ 0.0606 µM); in the assay with Vero [6], 1.1 µg/mL (≈ 1.33 µM).

In the case of `C[C@@H]1[C@H](O)[C@@H](C)/C=C/C=C/C=C/C=C/C=C/C=C/C=C/[C@H](O[C@@H]2O[C@H](C)[C@@H](O)[C@H](N)[C@@H]2O)C[C@@H]2O[C@](O)(C[C@@H](O)C[C@@H](O)[C@H](O)CC[C@@H](O)C[C@@H](O)CC(=O)O[C@H]1C)C[C@H](O)[C@H]2C(=O)O` [AMPHOTERICIN B], 2 µg/mL (≈ 2.16 µM) was the least that counted as inhibitory with Aspergillus fumigatus (MIC).

With `C=C1CC[C@H]2C(C)(C)CCC[C@]2(C)[C@H]1C/C=C(/CC(=O)O)C(=O)O`, in the assay on Vero [1], the “Selectivity Index” value came to 0.46. The results for the IC50 with HeLa and in the assay on Vero [6] were 84.5 µg/mL (≈ 253 µM) and 39 µg/mL (≈ 117 µM), respectively. The result in the assay with Candida tropicalis [2], with Candida albicans [3], with Candida parapsilosis [4] and with Pichia kudriavzevii [5] was inactive. For the same molecule, the MIC (against Fusarium oxysporum; in the assay with Aspergillus fumigatus; in the assay with Trichophyton rubrum; in [7]) was above 100 µg/mL throughout.
